Activity calls are given as the source filed them. The rule behind the calls is not given here.
Experiments:
[1] = Binding affinity to biotin-labeled 18-mer duplex DNA hairpin (unknown origin) at 40 uM after 30 mins by SPR analysis
[2] = molecular target: T1, Nucleoside diphosphate kinase B (Homo sapiens, UniProt P22392); assay: Binding affinity to NM23-H2 (unknown origin) by SPR analysis
[3] = Binding affinity to Htg21 telomeric G-quadruplex DNA (unknown origin) at 40 uM after 30 mins by SPR analysis
[4] = molecular target: T1, Nucleoside diphosphate kinase B; assay: Binding affinity to N-terminal NT-647-NHS labeled NM23-H2 (unknown origin) after 30 mins by MST analysis
Method in brief: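 NM23-H2 N-terminally labeled with RED-NHS dye (20 μM protein, 30 min dark, RT), free dye removed; 200 nM labeled protein with compound from 500 μM, 16 twofold steps, 30 min RT in 50 mM Tris-HCl pH 7.4, 150 mM NaCl, 10 mM MgCl2, 0.05% Tween-20; KD at half-plateau.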

[5] = molecular target: T1, Nucleoside diphosphate kinase B; assay: Binding affinity to NM23-H2 (unknown origin) assessed as ratio of Kd for protein interaction with biotin-labeled Pu22 c-myc G-quadruplex DNA in presence and absence of compound after 1 hr by ELISA
[6] = molecular target: T1, Nucleoside diphosphate kinase B; assay: Binding affinity to NM23-H2 (unknown origin) up to 40 uM by SPR analysis
[7] = Binding affinity to biotin-labeled Pu22 c-myc G-quadruplex DNA (unknown origin) by SPR analysis

T1 sequence (P22392 whole entry): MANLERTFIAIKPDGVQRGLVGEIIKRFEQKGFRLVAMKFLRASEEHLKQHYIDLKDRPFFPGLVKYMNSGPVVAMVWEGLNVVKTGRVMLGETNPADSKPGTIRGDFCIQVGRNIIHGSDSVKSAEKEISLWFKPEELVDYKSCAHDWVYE

SMILES | Activity [1] | Kd [2] [µM] | Activity [3] | Kd [4] [µM] | Ratio [5] | Activity [6] | Kd [7] [µM]
CCN(CC)CCCNc1cc2nc3n(c(=O)c2cc1F)CC/C3=C\c1ccc(OC)cc1 | inactive | 15.4 | inactive | 23.5 |  |  | 
CCN(CC)CCCNc1cc2nc3n(c(=O)c2cc1F)CC/C3=C\c1cc(OC)c(OC)c(OC)c1 | inactive | 16.3 | inactive | 28.2 |  |  | 
CCN(CC)CCCNc1cc2nc3n(c(=O)c2cc1F)CC/C3=C\c1ccc(N(CC)CC)cc1 | inactive |  | inactive | 48.5 | 2.1 to 2.6 | inactive | 
O=c1c2cc(F)c(NCCCN3CCOCC3)cc2nc2n1CC/C2=C\c1ccc(N2CCCCC2)cc1 | inactive |  | inactive |  |  | inactive | 
CN(C)CCNc1cc2nc3n(c(=O)c2cc1F)CC/C3=C\c1ccc(C=O)cc1 | inactive |  | inactive | 68 |  | inactive | 
O=c1c2cc(F)c(N3CCOCC3)cc2nc2n1CC/C2=C\c1ccc(OCc2ccccc2)cc1O | inactive |  | inactive | 56 |  | inactive | 
COc1ccc(/C=C2\CCn3c2nc2cc(NCCCN4CCOCC4)c(F)cc2c3=O)cc1 | inactive | 28.4 | inactive | 25.6 |  |  | 
O=c1c2cc(F)c(NCCCN3CCOCC3)cc2nc2n1CC/C2=C\c1ccc(OCc2ccccc2)cc1 | inactive | 18.4 | inactive | 22.3 | 2.1 to 2.6 |  | 
C#CCOc1ccc(/C=C2\CCn3c2nc2cc(NCCN(C)C)c(F)cc2c3=O)cc1 | inactive |  | inactive | 27.5 |  | inactive | 
CCN(CC)CCCNc1cc2nc3n(c(=O)c2cc1F)CC/C3=C\c1ccc(N(CC)CC)cc1O | inactive | 13.9 | inactive | 11.7 | 2.1 to 2.6 |  | 
CC(=O)Oc1ccc(/C=C2\CCn3c2nc2cc(NCCCN(C)C)c(F)cc2c3=O)cc1 | inactive | 10.1 | inactive | 18.9 |  |  | 35.8
COc1ccc(/C=C2\CCn3c2nc2cc(NCCCN(C)C)c(F)cc2c3=O)cc1OC | inactive | 15.8 | inactive | 19.2 |  |  | 
CCCOc1ccc(/C=C2\CCn3c2nc2cc(NCCCN(C)C)c(F)cc2c3=O)cc1 | inactive | 20.6 | inactive | 21 |  |  | 
CN(C)CCCNc1cc2nc3n(c(=O)c2cc1F)CC/C3=C\c1ccc(OCc2ccccc2)c(O)c1 | inactive | 13.2 | inactive | 16.1 | > 3 |  | 
CN(C)CCCNc1cc2nc3n(c(=O)c2cc1F)CC/C3=C\c1ccc(O)c(O)c1 | inactive | 9.2 | inactive | 10.7 |  |  | 
CCN(CC)CCCNc1cc2nc3n(c(=O)c2cc1F)CC/C3=C\c1ccc(/C=C/c2ccccn2)cc1 | inactive | 13.8 | inactive | 20.8 | 2.1 to 2.6 |  | 
COc1cc(/C=C2\CCn3c2nc2cc(NCCCN4CCOCC4)c(F)cc2c3=O)cc(OC)c1OC | inactive | 18.5 | inactive | 23.6 |  |  | 
O=Cc1ccc(/C=C2\CCn3c2nc2cc(NCCCN4CCOCC4)c(F)cc2c3=O)cc1 | inactive | 38 | inactive |  |  |  | 
CN(C)CCNc1cc2nc3n(c(=O)c2cc1F)CC/C3=C\c1ccc(OCc2ccccc2)cc1O | inactive | 8.1 | inactive | 6.4 | > 3 |  | 
CCN(CC)CCCNc1cc2nc3n(c(=O)c2cc1F)CC/C3=C\c1ccc(N2CCCCC2)cc1 | inactive |  | inactive |  |  | inactive | 
CCN(CC)CCCNc1cc2nc3n(c(=O)c2cc1F)CC/C3=C\c1ccc(F)cc1 | inactive |  | inactive | 61.6 |  | inactive | 
CCN(CC)c1ccc(/C=C2\CCn3c2nc2cc(NCCCN4CCOCC4)c(F)cc2c3=O)cc1 | inactive |  | inactive |  |  | inactive | 
CCN(CC)c1ccc(/C=C2\CCn3c2nc2cc(NCCN(C)C)c(F)cc2c3=O)cc1 | inactive |  | inactive | 45.7 |  | inactive | 

SMILES | Activity [1] | Kd [2] [µM] | Activity [3] | Kd [4] [µM] | Ratio [5] | Activity [6] | Kd [7] [µM]
C#CCOc1ccc(/C=C2\CCn3c2nc2cc(NCCCN(C)C)c(F)cc2c3=O)cc1 | inactive | 25.6 | inactive | 8.9 |  |  | 
CCN(CC)CCCNc1cc2nc3n(c(=O)c2cc1F)CC/C3=C\c1ccc(C(C)C)cc1 | inactive |  | inactive |  |  | inactive | 
CCN(CC)CCCNc1cc2nc3n(c(=O)c2cc1F)CC/C3=C\c1ccc(OCc2ccccc2)c(O)c1 | inactive | 16.7 | inactive | 25.8 | > 3 |  | 
COc1cc(/C=C2\CCn3c2nc2cc(NCCCN(C)C)c(F)cc2c3=O)cc(OC)c1O | inactive | 13.3 | inactive | 16.5 |  |  | 
CCN(CC)CCCNc1cc2nc3n(c(=O)c2cc1F)CC/C3=C\c1ccc(OC)c(OC)c1 | inactive | 17.1 | inactive | 25.1 |  |  | 
CCN(CC)CCCNC(=O)c1ccc(/C=C2\CCn3c2nc2cc(NCCN4CCCC4)c(F)cc2c3=O)cc1 |  | 7.6 |  |  |  |  | 3.8
CCN(CC)CCCNc1cc2nc3n(c(=O)c2cc1F)CC/C3=C\c1ccccc1OC | inactive |  | inactive | 72.8 |  | inactive | 
COc1cc(/C=C2\CCn3c2nc2cc(NCCCN(C)C)c(F)cc2c3=O)cc(OC)c1OC | inactive | 16.8 | inactive | 18.4 | 2.1 to 2.6 |  | 
CCN(CC)CCCNc1cc2nc3n(c(=O)c2cc1F)CC/C3=C\c1ccc(OCc2ccccc2)cc1 | inactive | 14.6 | inactive | 20.6 | > 3 |  | 
CN(C)CCCNc1cc2nc3n(c(=O)c2cc1F)CC/C3=C\c1ccc(Oc2ccccc2)cc1 | inactive | 12.4 | inactive | 16.3 |  |  | 
CC(C)Oc1ccc(/C=C2\CCn3c2nc2cc(NCCCN(C)C)c(F)cc2c3=O)cc1 | inactive | 9.6 | inactive | 15.4 | > 3 |  | 
O=c1c2cc(F)c(NCCCN3CCOCC3)cc2nc2n1CC/C2=C\c1ccc(OCc2ccccc2)cc1O | inactive | 14.3 | inactive | 16.9 |  |  | 
CC(C)c1ccc(/C=C2\CCn3c2nc2cc(NCCCN4CCOCC4)c(F)cc2c3=O)cc1 | inactive |  | inactive |  |  | inactive | 
CCN(CC)CCCNc1cc2nc3n(c(=O)c2cc1F)CC/C3=C\c1ccc(N2CCOCC2)cc1 | inactive |  | inactive | 55.3 |  | inactive | 
CCN(CC)CCCNc1cc2nc3n(c(=O)c2cc1F)CC/C3=C\c1ccc(C(F)(F)F)cc1 | inactive |  | inactive | 59.4 |  | inactive | 
O=c1c2cc(F)c(NCCCN3CCOCC3)cc2nc2n1CC/C2=C\c1ccc(F)cc1 | inactive |  | inactive | 44.2 |  | inactive | 
CCN(CC)CCCNc1cc2nc3n(c(=O)c2cc1F)CC/C3=C\c1ccc(OCc2ccccc2)cc1O | inactive | 4.6 | inactive | 3.4 | > 3 |  | 
O=c1c2cc(F)c(NCCCN3CCCC3)cc2nc2n1CC/C2=C\c1ccc(OCc2ccccc2)cc1O | inactive | 11.5 | inactive | 10.8 | > 3 |  | 
O=c1c2cc(F)c(NCCCN3CCOCC3)cc2nc2n1CC/C2=C\c1ccc(C(F)(F)F)cc1 | inactive |  | inactive |  |  | inactive | 
CN(C)CCCNc1cc2nc3n(c(=O)c2cc1F)CC/C3=C\c1ccc(/C=C/c2ccccn2)cc1 | inactive | 8.5 | inactive | 10.8 | > 3 |  | 
O=c1c2cc(F)c(NCCCN3CCOCC3)cc2nc2n1CC/C2=C\c1ccc(N2CCOCC2)cc1 | inactive |  | inactive |  |  | inactive | 
O=c1c2cc(F)c(NCCN3CCCCC3)cc2nc2n1CC/C2=C\c1ccc(OCc2ccccc2)cc1O | inactive | 12.2 | inactive | 7.6 | > 3 |  | 

— ChEMBL document CHEMBL4017489, “Design, Synthesis, and Evaluation of New Selective NM23-H2 Binders as c-MYC Transcription Inhibitors via Disruption of the NM23-H2/G-Quadruplex Interaction” (J Med Chem, 2017)
